{"source": "ChEMBL document CHEMBL5036319", "about": "“Discovery of Novel Benzothiazepinones as Irreversible Covalent Glycogen Synthase Kinase 3β Inhibitors for the Treatment of Acute Promyelocytic Leukemia” (J Med Chem, 2021)", "key": {"MOLT-4": {"tested_on": "MOLT-4", "experiment": "Cytotoxicity against human MOLT-4 cells assessed as reduction in cell viability measured after 24 hrs by CCK-8 assay", "type": "functional, cell-based", "details": "MOLT-4, 24 h", "outline": "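Cells were grown in RPMI-1640 or high-glucose DMEM with 10% FBS at 37 °C, 5% CO2, and seeded at 3 × 10^4 cells/well. Exposure was 24 h across serial concentrations (0−1000 μM in the screen). […] Three independent experiments, mean ± SEM.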"}, "[1]": {"biological_target": "Glycogen synthase kinase-3 alpha (Homo sapiens) (UniProt P49840)", "sequence (P49840 2-483 limits assumed)": "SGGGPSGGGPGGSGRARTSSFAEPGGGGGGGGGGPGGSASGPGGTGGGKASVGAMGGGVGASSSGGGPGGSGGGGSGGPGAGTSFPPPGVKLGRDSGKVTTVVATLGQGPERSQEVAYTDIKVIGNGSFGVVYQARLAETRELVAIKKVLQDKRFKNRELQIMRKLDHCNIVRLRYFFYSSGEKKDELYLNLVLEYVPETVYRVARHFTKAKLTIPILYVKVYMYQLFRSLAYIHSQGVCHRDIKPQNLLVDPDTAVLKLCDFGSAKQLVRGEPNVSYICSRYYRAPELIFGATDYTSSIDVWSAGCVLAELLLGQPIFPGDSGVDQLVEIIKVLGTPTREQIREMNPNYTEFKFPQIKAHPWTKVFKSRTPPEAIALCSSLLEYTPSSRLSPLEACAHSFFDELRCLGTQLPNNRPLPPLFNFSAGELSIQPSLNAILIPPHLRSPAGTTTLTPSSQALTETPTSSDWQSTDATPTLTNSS", "experiment": "Inhibition of recombinant human GSK-3alpha at 100 uM by mobility shift assay relative to control"}, "[2]": {"experiment": "Cytotoxicity against human L02 cells assessed as cell viability at 0 to 50 uM incubated for 24 hrs by CCK-8 assay relative to control", "type": "cell-based", "details": "dose 0-50 µM, read-out: Activity", "outline": "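HUVEC and LO2 normal cells were cultured in RPMI-1640 or DMEM with 10% FBS at 37 °C, 5% CO2, and seeded at 3 × 10^4 cells/well. They were exposed for 24 h to graded concentrations. CCK-8 incubation was 3 h at 37 °C, with A450 read and viability expressed versus untreated control. Three independent experiments, mean ± SEM.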"}, "[3]": {"experiment": "Induction in caspase-mediated apoptosis in human NB-4 cells assessed as necrotic cells at 12.5 uM incubated for 24 hrs by Annexin V-FITC/Propidium iodide staining based flow cytometry analysis (reference value: 0.352%)", "type": "functional"}, "[4]": {"experiment": "Induction in caspase-mediated apoptosis in human NB-4 cells assessed as late apoptotic cells at 25 uM incubated for 24 hrs by Annexin V-FITC/propidium iodide staining based flow cytometry analysis (reference value: 1.06%)", "type": "functional"}, "[5]": {"experiment": "Induction in caspase-mediated apoptosis in human NB-4 cells assessed as late apoptotic cells at 50 uM incubated for 24 hrs by Annexin V-FITC/propidium iodide staining based flow cytometry analysis (reference value: 1.06%)", "type": "functional"}, "[6]": {"experiment": "Induction in caspase-mediated apoptosis in human NB-4 cells assessed as viable cells at 12.5 uM incubated for 24 hrs in presence of Z-VAD-FMK by Annexin V-FITC/propidium iodide staining based flow cytometry analysis (reference value: 96.8%)", "type": "functional", "details": "read-out: Activity"}, "[7]": {"experiment": "Induction in caspase-mediated apoptosis in human NB-4 cells assessed as late apoptotic cells at 25 uM incubated for 24 hrs in presence of Z-VAD-FMK by Annexin V-FITC/propidium iodide staining based flow cytometry analysis (reference value: 1.15%)", "type": "functional"}, "[8]": {"experiment": "Induction in caspase-mediated apoptosis in human NB-4 cells assessed as viable cells at 50 uM incubated for 24 hrs in presence of Z-VAD-FMK by Annexin V-FITC/propidium iodide staining based flow cytometry analysis (reference value: 96.8%)", "type": "functional", "details": "read-out: Activity"}, "[9]": {"experiment": "Induction in caspase-mediated apoptosis in human NB-4 cells assessed as early apoptotic cells at 50 uM incubated for 24 hrs in presence of Z-VAD-FMK by Annexin V-FITC/propidium iodide staining based flow cytometry analysis (reference value: 1.84%)", "type": "functional"}, "[10]": {"experiment": "Induction in caspase-mediated apoptosis in human NB4-DR1 cells assessed as viable cells at 12.5 uM incubated for 24 hrs by Annexin V-FITC/propidium iodide staining based flow cytometry analysis (reference value: 96.9%)", "type": "functional", "details": "read-out: Activity"}, "[11]": {"experiment": "Induction in caspase-mediated apoptosis in human NB4-DR1 cells assessed as late apoptotic cells at 12.5 uM incubated for 24 hrs by Annexin V-FITC/propidium iodide staining based flow cytometry analysis (reference value: 1.47%)", "type": "functional"}, "[12]": {"experiment": "Induction in caspase-mediated apoptosis in human NB4-DR1 cells assessed as necrotic cells at 50 uM incubated for 24 hrs by Annexin V-FITC/propidium iodide staining based flow cytometry analysis (reference value: 0.19%)", "type": "functional"}, "[13]": {"experiment": "Induction in caspase-mediated apoptosis in human NB4-DR1 cells assessed as late apoptotic cells at 100 uM incubated for 24 hrs by Annexin V-FITC/propidium iodide staining based flow cytometry analysis (reference value: 1.47%)", "type": "functional"}, "[14]": {"experiment": "Induction in caspase-mediated apoptosis in human NB4-DR1 cells assessed as necrotic cells at 12.5 uM incubated for 24 hrs in presence of Z-VAD-FMK by Annexin V-FITC/propidium iodide staining based flow cytometry analysis (reference value: 0.223%)", "type": "functional"}, "[15]": {"experiment": "Induction in caspase-mediated apoptosis in human NB4-DR1 cells assessed as viable cells at 25 uM incubated for 24 hrs in presence of Z-VAD-FMK by Annexin V-FITC/propidium iodide staining based flow cytometry analysis (reference value: 96.4%)", "type": "functional", "details": "read-out: Activity"}, "[16]": {"experiment": "Induction in caspase-mediated apoptosis in human NB4-DR1 cells assessed as early apoptosis cells at 25 uM incubated for 24 hrs in presence of Z-VAD-FMK by Annexin V-FITC/propidium iodide staining based flow cytometry analysis (reference value: 0.875%)", "type": "functional"}, "[17]": {"experiment": "Induction in caspase-mediated apoptosis in human NB4-DR1 cells assessed as late apoptotic cells at 50 uM incubated for 24 hrs in presence of Z-VAD-FMK by Annexin V-FITC/propidium iodide staining based flow cytometry analysis (reference value: 2.54%)", "type": "functional"}, "[18]": {"experiment": "Induction in caspase-mediated apoptosis in human NB4-DR1 cells assessed as necrotic cells at 50 uM incubated for 24 hrs in presence of Z-VAD-FMK by Annexin V-FITC/propidium iodide staining based flow cytometry analysis (reference value: 0.223%)", "type": "functional"}, "NB-4": {"tested_on": "NB-4", "experiment": "Antitumor activity against human NB-4 cells xenografted in BALB/c nude mouse assessed as tumor growth inhibition at 15 mg/kg/day, ip administered for 2 weeks relative to control", "type": "functional", "details": "NB-4, ip, 336 h, read-out: TGI", "outline": "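Female Balb/c nude mice, 4 weeks old, received 2 × 10^6 NB4 cells s.c. in the right flank. Once tumours reached about 0.5 cm diameter, mice were randomised to corn-oil vehicle or drug in corn oil (n = 5). Dosing was 15 mg/kg/d i.p. once daily for 2 weeks. Caliper volume (length × width²)/2 was taken every other day, and tumours were excised and weighed at the end.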"}, "[19]": {"experiment": "Toxicity in BALB/c mouse xenografted with human NB-4 cells assessed as body weight loss at 15 mg/kg/day, ip administered for 2 weeks", "type": "organism-based", "details": "in vivo, 336 h", "outline": "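Female Balb/c nude mice (4 weeks old) injected subcutaneously in the right flank with 2 × 10^6 NB4 cells. At about 0.5 cm tumour diameter, mice were randomised (n = 5). Dosing was 15 mg/kg/d i.p. in corn oil, or corn-oil vehicle, daily for 2 weeks, with body weight recorded throughout; mean ± SEM.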"}, "[20]": {"biological_target": "Glycogen synthase kinase-3 beta (Homo sapiens, UniProt P49841)", "sequence (P49841 whole entry, looked up)": "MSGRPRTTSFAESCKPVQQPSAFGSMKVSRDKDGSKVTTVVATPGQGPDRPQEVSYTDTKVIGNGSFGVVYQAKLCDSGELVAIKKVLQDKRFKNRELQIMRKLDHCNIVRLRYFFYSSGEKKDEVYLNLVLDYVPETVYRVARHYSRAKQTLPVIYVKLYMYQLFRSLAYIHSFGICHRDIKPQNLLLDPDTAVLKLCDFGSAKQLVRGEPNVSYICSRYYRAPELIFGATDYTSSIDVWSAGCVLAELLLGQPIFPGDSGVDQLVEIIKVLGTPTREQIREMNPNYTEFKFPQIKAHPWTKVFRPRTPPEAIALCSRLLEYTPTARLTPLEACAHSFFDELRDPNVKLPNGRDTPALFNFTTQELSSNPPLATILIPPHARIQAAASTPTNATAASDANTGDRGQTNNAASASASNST", "experiment": "Binding affinity to recombinant human GSK-3beta assessed as covalent bond formation between compound and enzyme by measuring mass changes by […] analysis", "outline": "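Human recombinant GSK-3β (10 μM stock in 50 mM HEPES, 1 mM EDTA, 2 mM EGTA, 15 mM Mg(OAc)2) was incubated with compound in DMSO (1.6 μL of 500 μM into 14.4 μL) at 30 °C with shaking for 30 min. Intact protein was run on C4 LC over a 5–100% acetonitrile/0.1% formic acid gradient into positive-ion Q-TOF MS, and mass shift was read.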"}}, "note": "Active and inactive are the calls of the source. No cut-off for these calls is given here."}
{"smiles": "C=CC(=O)N1C(=O)CC(c2ccc(F)cc2)Sc2ccccc21", "note": "(configuration not stated)", "values": [{"measurement": "IC50", "setting": "MOLT-4", "value": 75.6, "unit": "µM"}, {"measurement": "inhibition", "setting": "[1]", "value": 87.3, "unit": "%"}, {"measurement": "viability at 24 h, up to 50 µM", "setting": "[2]", "value": "> 80", "unit": "%"}, {"measurement": "Activity", "setting": "[3]", "value": 6.13, "unit": "%"}, {"measurement": "Activity", "setting": "[4]", "value": 45.6, "unit": "%"}, {"measurement": "Activity", "setting": "[5]", "value": 74, "unit": "%"}, {"measurement": "viability at 12.5 µM", "setting": "[6]", "value": 86.4, "unit": "%"}, {"measurement": "Activity", "setting": "[7]", "value": 11.2, "unit": "%"}, {"measurement": "viability at 50 µM", "setting": "[8]", "value": 78.6, "unit": "%"}, {"measurement": "Activity", "setting": "[9]", "value": 8.18, "unit": "%"}, {"measurement": "viability at 12.5 µM", "setting": "[10]", "value": 92.2, "unit": "%"}, {"measurement": "Activity", "setting": "[11]", "value": 5.54, "unit": "%"}, {"measurement": "Activity", "setting": "[12]", "value": 2.29, "unit": "%"}, {"measurement": "Activity", "setting": "[13]", "value": 46.8, "unit": "%"}, {"measurement": "Activity", "setting": "[14]", "value": 0.332, "unit": "%"}, {"measurement": "viability at 25 µM", "setting": "[15]", "value": 93, "unit": "%"}, {"measurement": "Activity", "setting": "[16]", "value": 1.04, "unit": "%"}, {"measurement": "Activity", "setting": "[17]", "value": 7.04, "unit": "%"}, {"measurement": "Activity", "setting": "[18]", "value": 0.584, "unit": "%"}, {"measurement": "inhibition in vivo at 15 mg/kg/day", "setting": "NB-4", "value": 76, "unit": "%"}, {"measurement": "Activity", "setting": "[19]", "value": "Toxic"}, {"measurement": "Activity", "setting": "[20]", "value": "Active"}]}
